This is an account of results in ChEMBL document CHEMBL5661979, “Pharmacological inhibition of BMK1 suppresses tumor growth through promyelocytic leukemia protein” (Cancer Cell, 2010).

pIC50: −log10 of the molar value.

In data set [1] the target is Serine/threonine-protein kinase Chk1 (Homo sapiens, UniProt O14757). The experiment in a line: Inhibition of CHK1 inactive site in human HeLa cells lysate pre incubated for 15 mins followed by ATP acyl phosphate probe addition and measured after 10 mins by LC-MS/MS analysis. The data set is classed as subcellular.
Sequence of Serine/threonine-protein kinase Chk1 (O14757 whole entry): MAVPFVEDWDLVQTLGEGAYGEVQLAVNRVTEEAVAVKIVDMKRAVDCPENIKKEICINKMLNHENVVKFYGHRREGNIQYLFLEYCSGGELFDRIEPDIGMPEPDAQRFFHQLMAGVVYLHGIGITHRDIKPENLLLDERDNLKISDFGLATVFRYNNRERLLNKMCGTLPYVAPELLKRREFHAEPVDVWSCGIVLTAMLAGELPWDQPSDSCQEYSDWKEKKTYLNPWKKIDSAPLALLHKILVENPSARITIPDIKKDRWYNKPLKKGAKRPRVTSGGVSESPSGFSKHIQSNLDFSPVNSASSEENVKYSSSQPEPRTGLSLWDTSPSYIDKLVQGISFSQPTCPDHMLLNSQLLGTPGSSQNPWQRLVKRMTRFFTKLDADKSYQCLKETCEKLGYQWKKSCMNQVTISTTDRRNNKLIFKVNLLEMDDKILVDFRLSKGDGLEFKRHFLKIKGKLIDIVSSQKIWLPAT
For data set [2], the target named is Phosphatidylinositol 5-phosphate 4-kinase type-2 gamma (Homo sapiens, UniProt Q8TBX8). The experiment in a line: Inhibition of PIP5K2C in human HeLa cells lysate pre incubated for 15 mins followed by ATP acyl phosphate probe addition and measured after 10 mins by LC-MS/MS analysis. The format is subcellular.
The target of data set [3] is T1, Interferon-induced, double-stranded RNA-activated protein kinase (Homo sapiens, UniProt P19525). The experiment in a line: Inhibition of PKR in human HeLa cells lysate pre incubated for 15 mins followed by ATP acyl phosphate probe addition and measured after 10 mins by LC-MS/MS analysis. The format is subcellular.
T1 sequence (P19525 whole entry): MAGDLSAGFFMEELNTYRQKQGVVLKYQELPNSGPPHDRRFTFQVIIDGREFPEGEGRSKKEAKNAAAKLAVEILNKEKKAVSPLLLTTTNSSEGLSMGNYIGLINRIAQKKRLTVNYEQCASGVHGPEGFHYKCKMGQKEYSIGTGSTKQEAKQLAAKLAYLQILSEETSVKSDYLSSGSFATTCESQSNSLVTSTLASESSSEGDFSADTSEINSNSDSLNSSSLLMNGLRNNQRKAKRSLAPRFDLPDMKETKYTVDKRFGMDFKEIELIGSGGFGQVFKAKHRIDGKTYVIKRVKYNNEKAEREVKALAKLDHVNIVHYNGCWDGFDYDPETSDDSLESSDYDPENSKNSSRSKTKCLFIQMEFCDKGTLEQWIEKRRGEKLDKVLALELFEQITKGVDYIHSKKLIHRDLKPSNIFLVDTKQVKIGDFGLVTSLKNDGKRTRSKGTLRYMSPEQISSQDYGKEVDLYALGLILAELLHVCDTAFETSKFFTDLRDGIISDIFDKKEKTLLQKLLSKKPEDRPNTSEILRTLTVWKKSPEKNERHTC
In data set [4] the target is T2, Interleukin-1 receptor-associated kinase 4 (Homo sapiens) (UniProt Q9NWZ3).
T2 sequence (whole entry): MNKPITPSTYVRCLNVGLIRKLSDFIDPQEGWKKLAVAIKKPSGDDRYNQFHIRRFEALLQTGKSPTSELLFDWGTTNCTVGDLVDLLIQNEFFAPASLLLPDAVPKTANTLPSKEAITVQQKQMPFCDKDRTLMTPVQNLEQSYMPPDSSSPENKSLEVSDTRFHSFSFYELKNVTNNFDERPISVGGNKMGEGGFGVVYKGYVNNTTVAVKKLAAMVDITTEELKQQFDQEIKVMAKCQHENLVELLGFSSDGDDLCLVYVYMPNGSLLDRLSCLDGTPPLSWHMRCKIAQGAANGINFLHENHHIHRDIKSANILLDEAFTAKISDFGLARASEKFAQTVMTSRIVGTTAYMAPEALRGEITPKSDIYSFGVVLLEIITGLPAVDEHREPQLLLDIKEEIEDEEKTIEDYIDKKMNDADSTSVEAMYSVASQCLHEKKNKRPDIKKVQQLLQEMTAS
The experiment in a line: Inhibition of IRAK4 in human HeLa cells lysate at 2 uM pre incubated for 15 mins followed by ADP acyl phosphate probe addition and measured after 10 mins by LC-MS/MS analysis relative to control. Conditions: time 25.0 min. The format is subcellular.

For data set [5], the target named is Glycogen synthase kinase-3 alpha (Homo sapiens, UniProt P49840). The experiment in a line: Inhibition of GSK3A in human HeLa cells lysate at 50 uM pre incubated for 15 mins followed by ATP acyl phosphate probe addition and measured after 10 mins by LC-MS/MS analysis relative to control. The format is subcellular. Conditions: time 25.0 min.
Sequence of Glycogen synthase kinase-3 alpha (P49840 2-483 limits assumed): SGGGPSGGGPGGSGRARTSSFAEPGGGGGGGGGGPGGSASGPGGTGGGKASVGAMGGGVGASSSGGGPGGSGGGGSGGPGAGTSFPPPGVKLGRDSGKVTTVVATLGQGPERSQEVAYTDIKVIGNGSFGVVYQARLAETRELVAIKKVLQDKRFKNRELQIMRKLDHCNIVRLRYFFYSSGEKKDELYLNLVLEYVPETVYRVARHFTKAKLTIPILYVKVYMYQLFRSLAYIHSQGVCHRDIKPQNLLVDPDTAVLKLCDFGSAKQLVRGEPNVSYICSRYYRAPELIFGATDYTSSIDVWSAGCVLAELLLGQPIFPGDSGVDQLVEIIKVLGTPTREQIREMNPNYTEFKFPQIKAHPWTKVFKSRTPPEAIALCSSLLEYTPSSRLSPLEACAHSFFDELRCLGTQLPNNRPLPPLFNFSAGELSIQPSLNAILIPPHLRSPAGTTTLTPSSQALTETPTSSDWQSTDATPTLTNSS
For data set [6], the target named is T3, Serine/threonine-protein kinase Sgk3 (Homo sapiens) (UniProt Q96BR1).
T3 sequence (whole entry): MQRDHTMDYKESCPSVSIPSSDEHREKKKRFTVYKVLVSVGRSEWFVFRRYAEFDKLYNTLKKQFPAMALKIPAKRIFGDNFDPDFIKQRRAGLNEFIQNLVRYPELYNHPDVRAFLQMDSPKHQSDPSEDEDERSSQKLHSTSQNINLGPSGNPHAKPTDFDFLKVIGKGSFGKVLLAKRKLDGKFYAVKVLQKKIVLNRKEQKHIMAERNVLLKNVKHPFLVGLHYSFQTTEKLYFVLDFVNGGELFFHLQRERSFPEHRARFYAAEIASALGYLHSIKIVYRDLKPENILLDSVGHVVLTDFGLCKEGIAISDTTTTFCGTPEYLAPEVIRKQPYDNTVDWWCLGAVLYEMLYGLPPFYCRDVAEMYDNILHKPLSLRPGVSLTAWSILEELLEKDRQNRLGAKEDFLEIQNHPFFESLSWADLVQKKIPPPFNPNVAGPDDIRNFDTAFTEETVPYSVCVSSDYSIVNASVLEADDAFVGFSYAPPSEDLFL
The experiment in a line: Inhibition of SGK3 in human HeLa cells lysate at 10 uM pre incubated for 15 mins followed by ATP acyl phosphate probe addition and measured after 10 mins by LC-MS/MS analysis relative to control. The note with it: time 25.0 min. The format is subcellular.

In data set [7] the target is T1, Interferon-induced, double-stranded RNA-activated protein kinase. The experiment in a line: Inhibition of PKR in human HeLa cells lysate at 10 uM pre incubated for 15 mins followed by ATP acyl phosphate probe addition and measured after 10 mins by LC-MS/MS analysis relative to control. The data set is classed as subcellular. The note with it: time 25.0 min.
A short description of data set [8]: Inhibition of MAP3K2/3 in human HeLa cells lysate at 10 uM pre incubated for 15 mins followed by ATP acyl phosphate probe addition and measured after 10 mins by LC-MS/MS analysis relative to control. The note with it: 25 min, condition cancer.
In data set [9] the target is Mitogen-activated protein kinase kinase kinase 5 (Homo sapiens) (UniProt Q99683). The experiment in a line: Inhibition of MAP3K5 in human HeLa cells lysate at 10 uM pre incubated for 15 mins followed by ATP acyl phosphate probe addition and measured after 10 mins by LC-MS/MS analysis relative to control. The format is subcellular. Conditions: time 25.0 min.
Sequence of Mitogen-activated protein kinase kinase kinase 5 (Homo sapiens) (Q99683 whole entry): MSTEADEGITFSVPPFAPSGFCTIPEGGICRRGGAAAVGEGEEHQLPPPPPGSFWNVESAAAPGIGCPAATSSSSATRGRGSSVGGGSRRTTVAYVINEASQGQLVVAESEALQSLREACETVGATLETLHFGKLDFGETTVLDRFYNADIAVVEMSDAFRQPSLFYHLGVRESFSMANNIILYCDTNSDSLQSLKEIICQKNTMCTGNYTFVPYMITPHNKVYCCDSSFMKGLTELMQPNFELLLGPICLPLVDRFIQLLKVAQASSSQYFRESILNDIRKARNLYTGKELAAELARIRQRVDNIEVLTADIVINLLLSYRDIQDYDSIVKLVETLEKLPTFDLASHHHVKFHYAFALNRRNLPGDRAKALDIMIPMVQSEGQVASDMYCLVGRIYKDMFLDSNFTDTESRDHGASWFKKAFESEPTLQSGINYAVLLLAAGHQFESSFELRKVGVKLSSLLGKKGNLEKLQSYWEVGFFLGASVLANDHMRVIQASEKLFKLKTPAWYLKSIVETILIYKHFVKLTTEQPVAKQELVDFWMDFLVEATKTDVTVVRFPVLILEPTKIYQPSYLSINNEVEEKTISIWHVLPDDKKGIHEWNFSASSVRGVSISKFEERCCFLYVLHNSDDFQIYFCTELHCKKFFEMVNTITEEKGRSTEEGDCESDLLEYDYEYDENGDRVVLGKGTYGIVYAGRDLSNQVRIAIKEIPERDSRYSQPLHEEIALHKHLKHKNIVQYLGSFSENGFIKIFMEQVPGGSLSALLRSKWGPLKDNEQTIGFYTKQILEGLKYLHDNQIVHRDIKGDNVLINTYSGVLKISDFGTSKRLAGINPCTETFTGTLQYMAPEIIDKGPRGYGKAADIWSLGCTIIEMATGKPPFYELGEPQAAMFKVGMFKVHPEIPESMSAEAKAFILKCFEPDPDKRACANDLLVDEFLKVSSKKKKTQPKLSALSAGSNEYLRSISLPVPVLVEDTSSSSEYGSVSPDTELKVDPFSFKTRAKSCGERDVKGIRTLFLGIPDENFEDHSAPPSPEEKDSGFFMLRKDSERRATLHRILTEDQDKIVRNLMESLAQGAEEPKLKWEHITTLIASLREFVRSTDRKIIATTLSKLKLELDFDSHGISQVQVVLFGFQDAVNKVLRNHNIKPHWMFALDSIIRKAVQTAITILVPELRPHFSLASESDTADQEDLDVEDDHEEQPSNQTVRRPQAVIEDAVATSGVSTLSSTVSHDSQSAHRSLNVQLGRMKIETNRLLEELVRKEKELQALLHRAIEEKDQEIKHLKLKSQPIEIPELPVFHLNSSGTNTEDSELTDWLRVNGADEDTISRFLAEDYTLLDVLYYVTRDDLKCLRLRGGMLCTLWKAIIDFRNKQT
For data set [10], the target named is T4, Phosphatidylinositol 5-phosphate 4-kinase type-2 gamma (Homo sapiens) (UniProt Q8TBX8).
T4 sequence (whole entry): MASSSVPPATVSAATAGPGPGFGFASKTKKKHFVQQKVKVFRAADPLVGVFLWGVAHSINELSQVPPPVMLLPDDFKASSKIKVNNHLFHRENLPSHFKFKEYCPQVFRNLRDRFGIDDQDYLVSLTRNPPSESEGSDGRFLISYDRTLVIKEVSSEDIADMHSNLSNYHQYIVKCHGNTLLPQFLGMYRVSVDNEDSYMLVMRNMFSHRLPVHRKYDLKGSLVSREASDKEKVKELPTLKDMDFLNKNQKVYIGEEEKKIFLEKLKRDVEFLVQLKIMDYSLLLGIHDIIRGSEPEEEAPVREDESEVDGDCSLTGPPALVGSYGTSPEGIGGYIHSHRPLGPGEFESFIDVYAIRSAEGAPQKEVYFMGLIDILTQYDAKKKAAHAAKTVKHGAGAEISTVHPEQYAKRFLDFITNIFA
The experiment in a line: Inhibition of PIP5K2C LIP1 site in human HeLa cells lysate at 2 uM pre incubated for 15 mins followed by ATP acyl phosphate probe addition and measured after 10 mins by LC-MS/MS analysis relative to control. The data set is classed as subcellular. Conditions: time 25.0 min.

The target in data set [11] is Cyclin-dependent kinase 11B (Homo sapiens, UniProt P21127). The experiment in a line: Inhibition of PITSLRE in human HeLa cells lysate at 2 uM pre incubated for 15 mins followed by ATP acyl phosphate probe addition and measured after 10 mins by LC-MS/MS analysis relative to control. The data set is classed as subcellular. Conditions: time 25.0 min.
Sequence of Cyclin-dependent kinase 11B (P21127 whole entry): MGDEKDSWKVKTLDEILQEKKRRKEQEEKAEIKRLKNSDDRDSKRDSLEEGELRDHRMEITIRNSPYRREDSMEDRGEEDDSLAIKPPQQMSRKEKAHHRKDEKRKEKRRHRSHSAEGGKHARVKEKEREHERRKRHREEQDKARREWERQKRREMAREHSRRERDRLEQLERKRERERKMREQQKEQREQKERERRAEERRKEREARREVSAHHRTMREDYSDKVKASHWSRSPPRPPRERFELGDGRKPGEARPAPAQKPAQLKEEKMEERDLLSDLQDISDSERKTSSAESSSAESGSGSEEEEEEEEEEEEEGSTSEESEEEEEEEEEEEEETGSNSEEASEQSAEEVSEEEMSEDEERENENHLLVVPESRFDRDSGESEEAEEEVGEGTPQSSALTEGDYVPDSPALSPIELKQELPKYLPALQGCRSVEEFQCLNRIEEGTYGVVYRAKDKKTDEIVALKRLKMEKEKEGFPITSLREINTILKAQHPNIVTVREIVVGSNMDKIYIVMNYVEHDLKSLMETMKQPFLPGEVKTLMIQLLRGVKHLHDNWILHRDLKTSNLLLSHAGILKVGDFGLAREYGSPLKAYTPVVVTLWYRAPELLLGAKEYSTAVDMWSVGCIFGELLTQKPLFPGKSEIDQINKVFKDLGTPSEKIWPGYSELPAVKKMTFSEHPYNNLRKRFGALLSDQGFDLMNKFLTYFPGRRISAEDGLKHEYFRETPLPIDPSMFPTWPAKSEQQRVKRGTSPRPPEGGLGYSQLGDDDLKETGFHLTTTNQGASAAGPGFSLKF
Data set [12] can be described thus: Inhibition of MAP3K2/3 in human HeLa cells lysate at 2 uM pre incubated for 15 mins followed by ATP acyl phosphate probe addition and measured after 10 mins by LC-MS/MS analysis relative to control. Conditions: 25 min, condition cancer.
Data set [13] can be described thus: Half life in Sprague-Dawley rat at 2 mg/kg, po measured up to 8 hrs by LC-MS/MS analysis. The format is ADME, organism-based. The note with it: in vivo. An outline of the steps:
(§1)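 Sprague-Dawley rats given one intravenous dose or one oral dose of 2 mg/kg. Plasma drug concentrations were followed over time, with samples taken out to 8 hr after dosing. PK parameters (clearance, volume of distribution, half-life, oral bioavailability, Cmax) were calculated from these concentration–time data.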

Data set [14] is described as follows: Clearance in Sprague-Dawley rat at 1 mg/kg, iv measured up to 8 hrs by LC-MS/MS analysis. The data set is classed as ADME, organism-based. Conditions: in vivo. An outline of the steps:
as §1

Data set [15] can be described thus: Toxicity in C57Bl/6 mouse assessed as effect on injection site at 50 mg/kg, ip for 14 days. The format is organism-based. Conditions: in vivo, 336 h, time 14 day.

Regarding `CCOc1cc(N2CCC(O)CC2)ccc1Nc1ncc2c(n1)N(C)c1ccccc1C(=O)N2C`, the negative logarithm of the IC50 (pIC50) in data set [1], in [2] and in [3] was below 4.30 in each case. Further, the inhibition in [4] was 12.7%; in data set [5] it was 10.4%; in [6] it was 4.4%; in [7], -2.3%; in [9], 12.5%; in data set [10], -3.7%. Further, the inhibition in [11] was 4.9%. The inhibition at 10 µM in data set [8] is -7.8%. The inhibition at 2 µM in data set [12] is -2.1%. This compound gave a half-life in data set [13] of 3.4 h. This compound returned a clearance in [14] of 26 mL/min/kg. Also, the Activity entry in data set [15] is recorded as “Non-Toxic”.

As a reminder, the pIC50 is the IC50 on a negative log10 scale, so that one unit is a factor of ten. The low end stands for a large IC50, the high end for a small IC50. The term inhibition denotes the change of the read-out against control, counted positive when it falls. Usually half-life stands for how long it takes for the measured level to halve. Lower therefore signals fast loss. What is called clearance is the rate of elimination divided by the concentration. Read a low clearance as inefficient removal.
